{"source": "paper PMC6766976", "about": "(Journal of Clinical Pharmacology, 2019)", "key": {"[1]": {"conditions": "cited from earlier work"}, "[2]": {"format": "in vivo, human"}, "JAK 3": {"test_system": "JAK 3", "conditions": "cited from earlier work"}, "JAK 2": {"test_system": "JAK 2", "conditions": "cited from earlier work"}, "[3]": {"conditions": "cited from earlier work", "remark": "listed apart in the source"}, "[4]": {"experiment": "Safety and tolerability assessments in the hepatic impairment study", "format": "in vivo, human", "conditions": "Single 15-mg dose", "procedure,_shortened": "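Open-label, single-dose study in subjects with mild or moderate hepatic impairment (Child-Pugh) and normal-function controls. Subjects were confined from the day before dosing and given the oral extended-release test compound after a 10-hour fast, then fasted 4 h post-dose. Adverse events, hematology, blood chemistry, vital signs, ECGs and physical exams were monitored. Treatment-emergent events were tabulated per hepatic group by MedDRA class and term.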"}, "[5]": {"conditions": "cited from earlier work", "remark": "listed apart in the source"}, "JAK 1": {"test_system": "JAK 1", "conditions": "cited from earlier work"}, "[6]": {"conditions": "Over the range of IR and ER doses evaluated in clinical studies; cited from earlier work"}, "[7]": {"conditions": "cited from earlier work", "remark": "listed apart in the source"}, "Tyk2": {"test_system": "Tyk2", "conditions": "cited from earlier work"}, "cytochrome P450 (CYP) 3A": {"test_system": "cytochrome P450 (CYP) 3A", "conditions": "cited from earlier work"}, "plasma proteins": {"test_system": "plasma proteins", "conditions": "ref data on file at AbbVie; cited from earlier work"}, "[8]": {"conditions": "Moderate hepatic impairment (outlier excluded)"}, "[9]": {"conditions": "Subjects with mild and moderate hepatic impairment"}, "[10]": {"conditions": "IR formulation, relative to upadacitinib alone"}}, "note": "Read-outs that look alike come from different tables or passages of the source.", "data": [{"compound": "CC[C@@H]1CN(C(=O)NCC(F)(F)F)C[C@@H]1c1cnc2cnc3[nH]ccc3n12", "note": "[upadacitinib]", "values": [{"measurement": "Increase in upadacitinib exposure with a high-fat meal", "setting": "[1]", "value": "Approximately 20%"}, {"measurement": "AUC lower compared with mean AUC in subjects with normal hepatic function", "setting": "[2]; 1 subject in the moderate hepatic impairment group (excluded from analyses)", "value": "approximately 70%"}, {"measurement": "Plasma concentration at 120 hours", "setting": "[2]; All subjects and all groups, lower limit of quantitation 0.05 ng/mL", "value": "below the assay limit of quantification"}, {"measurement": "AUC central value higher compared with normal hepatic function", "setting": "[2]; Mild hepatic impairment", "value": 28, "unit": "%"}, {"measurement": "Cmax central value compared with normal hepatic function", "setting": "[2]; Mild hepatic impairment", "value": "similar"}, {"measurement": "β (terminal-phase elimination rate constant) versus normal hepatic function", "setting": "[2]; Mild hepatic impairment, ANCOVA", "value": "no statistically significant difference"}, {"measurement": "AUC central value higher compared with normal hepatic function", "setting": "[2]; [8]", "value": 24, "unit": "%"}, {"measurement": "Cmax central value higher compared with normal hepatic function", "setting": "[2]; [8]", "value": 43, "unit": "%"}, {"measurement": "Increase in upadacitinib exposure, AUC", "setting": "[2]; [9]", "value": "< 30", "unit": "%"}, {"measurement": "Increase in upadacitinib exposure, Cmax", "setting": "[2]; [9]", "value": "< 45", "unit": "%"}, {"measurement": "Potency against JAK 3 compared with JAK 1", "setting": "JAK 3", "value": "less potent"}, {"measurement": "Potency against JAK 2 compared with JAK 1", "setting": "JAK 2", "value": "less potent"}, {"measurement": "AUC higher compared with normal renal function", "setting": "[3]; Mild renal impairment", "value": 18, "unit": "%"}, {"measurement": "Cmax compared with normal renal function", "setting": "[3]; Mild, moderate and severe renal impairment", "value": "similar"}, {"measurement": "AUC higher compared with normal renal function", "setting": "[3]; Moderate renal impairment", "value": 33, "unit": "%"}, {"measurement": "AUC higher compared with normal renal function", "setting": "[3]; Severe renal impairment", "value": 44, "unit": "%"}, {"measurement": "Changes in vital signs or hematology measurements", "setting": "[4]", "value": "No clinically significant changes"}, {"measurement": "Tolerability", "setting": "[4]; all subjects", "value": "well tolerated"}, {"measurement": "Dose eliminated unchanged in urine", "setting": "[5]; IR dose", "value": "Approximately 20%"}, {"measurement": "Dose eliminated in urine and feces as metabolites", "setting": "[5]; ref data on file at AbbVie", "value": "approximately 30%"}, {"measurement": "Inhibition of JAK 1", "setting": "JAK 1", "value": "potently inhibits"}, {"measurement": "Plasma exposure dose and time dependence", "setting": "[6]", "value": "approximately dose proportional and time independent"}, {"measurement": "Impact of baseline AST, ALT and bilirubin on upadacitinib exposure", "setting": "[7]; Phase 1 to 3 studies, healthy subjects and subjects with RA", "value": "no impact"}, {"measurement": "Correlation of CYP2D6 metabolic phenotype with upadacitinib clearance", "setting": "[7]", "value": "not correlated"}, {"measurement": "Effect of age, weight, sex, race and ethnicity on upadacitinib exposure", "setting": "[7]", "value": "no clinically relevant effect"}, {"measurement": "Potency against Tyk2 compared with JAK 1", "setting": "Tyk2", "value": "less potent"}, {"measurement": "Substrate status for cytochrome P450 (CYP) 3A", "setting": "cytochrome P450 (CYP) 3A; Evaluated in phase 1 drug-interaction study with ketoconazole", "value": "nonsensitive substrate"}, {"measurement": "Increase in plasma AUC with coadministration of ketoconazole", "setting": "cytochrome P450 (CYP) 3A; [10]", "value": 75, "unit": "%"}, {"measurement": "Increase in plasma Cmax with coadministration of ketoconazole", "setting": "cytochrome P450 (CYP) 3A; [10]", "value": 70, "unit": "%"}, {"measurement": "Plasma protein binding", "setting": "plasma proteins", "value": "not extensively bound to plasma proteins"}]}]}
